# Source: ChEMBL document CHEMBL4627410, “Discovery of an Orally Active Small-Molecule Tumor Necrosis Factor-α Inhibitor” (J Med Chem, 2020)
# The source made the active and inactive calls. The rule behind the calls is not given here.
# Experiments:
# [1] = molecular target: T1, Tumor necrosis factor (Homo sapiens, UniProt P01375); assay: Binding affinity to recombinant TNFalpha (unknown origin) expressed in Escherichia coli BL21 (DE3) incubated for 10 mins by MST assay
# [2] = tested on: Mus musculus; assay: Antiinflammatory activity in Balb/c mouse model of Imiquimod-induced psoriasis-like skin lesions assessed as reduction of serum IL6 level at 5 mg/kg, ig by ELISA; assay type: functional, organism-based
# Outline: (§1)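 Back skin shaved (5 cm × 4 cm) under isoflurane. Two days later, 5% imiquimod cream applied topically for 6 consecutive days; controls received base cream. Dosing by gavage, with prednisone 5 mg/kg as reference, n=10 per group. Erythema and scaling scored daily and blinded, 0–4. On day 7: spleen index, serum IL-1β and IL-6 by ELISA, and 3 µm H&E back-skin sections. Means ± SD.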
# [3] = tested on: Mus musculus; assay: Antiinflammatory activity in Balb/c mouse model of collagen-induced arthritis assessed as reduction in degree of cartilage and bone destruction and inflammation at 5 mg/kg, ig for 2 weeks by H and E staining based histopathological analysis; assay type: functional, organism-based
# Outline: (§2)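 Balb/c mice immunized intradermally at the tail base with bovine type II collagen emulsified 1:1 in complete Freund's adjuvant (1 mg/mL, 0.1 mL), with the same boost on day 14. Gavage dosing for 2 weeks; prednisone 5 mg/kg i.g. as reference. Non-immunized normal group included, n=10 per group. Outcomes: four-paw arthritis score, blinded, maximum 16. Spleen index = spleen weight/body weight. Serum cytokines by ELISA. Right hind limb fixed in 4% paraformaldehyde, decalcified 30 days in 12.5% EDTA pH 7.0, 6–8 μm H&E sections graded blindly 0–3.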
# [4] = tested on: Mus musculus; assay: Antiinflammatory activity in Balb/c mouse model of Imiquimod-induced psoriasis-like skin lesions assessed as reduction of serum IL-1beta level at 5 mg/kg, ig by ELISA; assay type: functional, organism-based; outline: as §1
# [5] = tested on: Mus musculus; assay: Antiinflammatory activity in Balb/c mouse model of endotoxemia assessed as reduction in liver damage at 25 mg/kg, ig pre-treated 2 hrs before LPS injection and measured 12 to 96 hrs post LPS challenge by H and E staining based histopathological analysis; assay type: functional, organism-based
# Outline: (§3)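 Endotoxemia induced with LPS 15 mg/kg i.p., n=10 per group; controls received saline i.p. Gavage dose given 2 h before LPS, then again at 12, 24, 48, 72 and 96 h. Survival followed daily for up to 2 weeks. Liver and lung fixed in 10% formalin and sections stained with H&E. Means ± SD.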
# [6] = molecular target: T2, Tumor necrosis factor (Mus musculus) (UniProt P06804); assay: (§4) Inhibition of TNF-alpha in mouse RAW264.7 cells assessed as inhibition of LPS-induced IKBalpha phosphorylation at 5 to 20 uM pre-incubated for 12 hrs before LPS stimulation for 2 hrs by Western blot analysis; assay type: cell-based
# T2 sequence (whole entry): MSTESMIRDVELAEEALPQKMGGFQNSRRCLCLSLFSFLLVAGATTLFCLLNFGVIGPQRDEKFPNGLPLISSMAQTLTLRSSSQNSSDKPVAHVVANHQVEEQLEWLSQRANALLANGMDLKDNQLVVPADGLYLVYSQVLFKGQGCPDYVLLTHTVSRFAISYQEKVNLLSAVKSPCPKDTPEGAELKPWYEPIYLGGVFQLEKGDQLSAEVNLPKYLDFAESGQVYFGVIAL
# Outline: (§5)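 RAW264.7 cells (5×10^4 cells/mL) cultured overnight. Compound at 5, 10 or 20 µM for 12 h, then LPS 1 µg/mL for 2 h. Lysed in RIPA, protein equalized by BCA, run on 12% SDS-PAGE. Immunoblotted for IκBα and p-IκBα, ECL detection.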
# [7] = Toxicity in mouse RAW264.7 cells at 5 to 20 uM; assay type: cell-based
# [8] = molecular target: T2, Tumor necrosis factor (Mus musculus); assay: Inhibition of TNF-alpha in mouse RAW264.7 cells assessed as inhibition of NFkappB/p65 nuclear translocation at 5 to 20 uM by DAPI staining based microscopy; assay type: cell-based
# Outline: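 RAW264.7 cells grown to 50–70% confluence in glass chambers. Pretreated 12 h with DMSO or compound, then TNF-α 10 ng/mL for 2 h. Fixed in 4% paraformaldehyde, permeabilized with 0.25% Triton X-100, blocked with BSA. Stained with anti-p65 (1:1000, 4 °C overnight), fluorescent secondary (1:500) and DAPI nuclear stain. Imaged by fluorescence microscopy.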
# [9] = tested on: Mus musculus; assay: Antiinflammatory activity in Balb/c mouse model of collagen-induced arthritis assessed as reduction in arthritic score at 25 to 50 mg/kg, ig for 2 weeks; assay type: functional, organism-based; outline: as §2
# [10] = tested on: Mus musculus; assay: Antiinflammatory activity in Balb/c mouse model of Imiquimod-induced psoriasis-like skin lesions assessed as reduction of serum IL6 level at 25 to 50 mg/kg, ig after 7 days by ELISA; assay type: functional, organism-based; outline: as §1
# [11] = tested on: Mus musculus; assay: Antiinflammatory activity in Balb/c mouse model of Imiquimod-induced psoriasis-like skin lesions assessed as reduction of histopathological changes at 25 to 50 mg/kg, ig by H and E staining based histopathological analysis; assay type: functional, organism-based; outline: as §1
# [12] = molecular target: T2, Tumor necrosis factor (Mus musculus); assay: as §4; assay type: cell-based; outline: as §5; remark: listed apart in the source
# [13] = tested on: Mus musculus; assay: Antiinflammatory activity in Balb/c mouse model of Imiquimod-induced psoriasis-like skin lesions assessed as reduction of serum IL-1beta level at 25 to 50 mg/kg, ig by ELISA; assay type: functional, organism-based; outline: as §1
# [14] = tested on: Mus musculus; assay: Antiinflammatory activity in Balb/c mouse model of collagen-induced arthritis assessed as increase in serum IL10 level at 25 to 50 mg/kg, ig for 2 weeks by ELISA; assay type: functional, organism-based; outline: as §2
# [15] = tested on: Mus musculus; assay: Antiinflammatory activity in Balb/c mouse model of Imiquimod-induced psoriasis-like skin lesions assessed as reduction of spleen index at 25 to 50 mg/kg, ig; assay type: functional, organism-based; outline: as §1
# [16] = tested on: Mus musculus; assay: Antiinflammatory activity in Balb/c mouse assessed as inhibition of LPS-induced IL6 production at 25 to 50 mg/kg, po pre-treated 90 mins before LPS injection and measured after 4 hrs by sandwich ELISA; assay type: functional, organism-based
# Outline: (§6)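 Male Balb/c mice, 7–8 weeks old, randomized into control, LPS and two dose groups. Oral dosing 90 min before LPS (1.5 mg/kg, i.p.). Serum taken from clotted blood 4 h after LPS and stored at -80 °C. IL-1β and IL-6 measured by sandwich ELISA. At least six mice per group, each sample run in duplicate.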
# [17] = tested on: Mus musculus; assay: Antiinflammatory activity in Balb/c mouse model of Imiquimod-induced psoriasis-like skin lesions assessed as inhibition of inflammation at 25 to 50 mg/kg, ig; assay type: functional, organism-based; outline: as §1
# [18] = tested on: Mus musculus; assay: Antiinflammatory activity in Balb/c mouse model of collagen-induced arthritis assessed as reduction in serum IFNgamma level at 25 to 50 mg/kg, ig for 2 weeks by ELISA; assay type: functional, organism-based; outline: as §2
# [19] = molecular target: T1, Tumor necrosis factor; assay: Binding affinity to recombinant TNFalpha (unknown origin) expressed in Escherichia coli BL21 (DE3) assessed as increase in TNF-alpha thermal stability by measuring tolerated temperature (reference value: 90 degC)
# [20] = tested on: Mus musculus; assay: Antiinflammatory activity in Balb/c mouse assessed as inhibition of LPS-induced IL1-beta production at 25 to 50 mg/kg, po pre-treated 90 mins before LPS injection and measured after 4 hrs by sandwich ELISA; assay type: functional, organism-based; outline: as §6
# [21] = molecular target: T1, Tumor necrosis factor; assay: Binding affinity to recombinant TNFalpha (unknown origin) expressed in Escherichia coli BL21 (DE3) assessed as inhibition of TNFR1 binding to immobilized TNF-alpha pre-incubated with TNFR1 for 20 mins followed by TNFalpha addition and measured after 120 mins by ELISA
# [22] = tested on: Mus musculus; assay: Antiinflammatory activity in Balb/c mouse model of collagen-induced arthritis assessed as reduction in serum IL6 level at 25 to 50 mg/kg, ig for 2 weeks by ELISA; assay type: functional, organism-based; outline: as §2
# [23] = tested on: Mus musculus; assay: Antiinflammatory activity in Balb/c mouse model of collagen-induced arthritis assessed as reduction in degree of cartilage and bone destruction and inflammation at 25 to 50 mg/kg, ig for 2 weeks by H and E staining based histopathological analysis; assay type: functional, organism-based; outline: as §2
# [24] = tested on: Mus musculus; assay: Antiinflammatory activity in Balb/c mouse model of endotoxemia assessed as reduction in emergence of hemorrhagic necrosis at 25 mg/kg, ig pre-treated 2 hrs before LPS injection and measured 12 to 96 hrs post LPS challenge by H and E staining based histopathological analysis; assay type: functional, organism-based; outline: as §3
# [25] = tested on: Mus musculus; assay: Antiinflammatory activity in Balb/c mouse model of endotoxemia assessed as increase in mouse survival at 25 mg/kg, ig pre-treated 2 hrs before LPS injection and measured 12 to 96 hrs post LPS challenge; assay type: functional, organism-based; outline: as §3
# [26] = tested on: Mus musculus; assay: Antiinflammatory activity in Balb/c mouse model of collagen-induced arthritis assessed as reduction in serum IL-1beta level at 25 to 50 mg/kg, ig for 2 weeks by ELISA; assay type: functional, organism-based; outline: as §2
# [27] = molecular target: T1, Tumor necrosis factor; assay: Binding affinity to recombinant TNFalpha (unknown origin) expressed in Escherichia coli BL21 (DE3) assessed as protection of TNF-alpha from protease mediated digestion at 2.5 to 20 uM
# Outline: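 DARTS assay on TNF-α (His6-tagged, expressed in E. coli BL21(DE3) and purified by Ni-affinity, anion exchange and size exclusion). Protein was treated with compound, then digested with pronase for 30 min. Remaining TNF-α was read out.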
# [28] = tested on: Mus musculus; assay: Antiinflammatory activity in Balb/c mouse model of collagen-induced arthritis assessed as reduction in spleen index at 25 to 50 mg/kg, ig for 2 weeks; assay type: functional, organism-based; outline: as §2
# [29] = molecular target: T1, Tumor necrosis factor; assay: Binding affinity to recombinant TNFalpha (unknown origin) expressed in Escherichia coli BL21 (DE3) assessed as increase in Kd for TNF-alpha-TNFR1 binding at 10 uM pe-incubated for 15 mins before TNFR1 addition and measured after 15 mins by MST assay relative to control
# Outline: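 TNF-α (C-terminal His6, from E. coli BL21(DE3), purified by Ni-agarose, thrombin digest, anion exchange and size exclusion) at various concentrations was preincubated with 10 µM compound for 15 min at room temperature. The mix was added to an equal volume of RED-labelled TNFR1 in 20 mM HEPES pH 7.5, 0.05% Tween-20. MST was read at 22 °C (100% LED, 20% MST power) and KD was fitted.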
# [30] = tested on: Mus musculus; assay: Antiinflammatory activity in Balb/c mouse model of Imiquimod-induced psoriasis-like skin lesions assessed as decrease in adjusted scale scores consisting of erythema, epidermal acanthosis, and lesions thickness at 25 to 50 mg/kg, ig; assay type: functional, organism-based; outline: as §1
# [31] = tested on: Mus musculus; assay: Antiinflammatory activity in Balb/c mouse model of endotoxemia assessed as reduction in lung damage at 25 mg/kg, ig pre-treated 2 hrs before LPS injection and measured 12 to 96 hrs post LPS challenge by H and E staining based histopathological analysis; assay type: functional, organism-based; outline: as §3
# T1 sequence (P01375 whole entry): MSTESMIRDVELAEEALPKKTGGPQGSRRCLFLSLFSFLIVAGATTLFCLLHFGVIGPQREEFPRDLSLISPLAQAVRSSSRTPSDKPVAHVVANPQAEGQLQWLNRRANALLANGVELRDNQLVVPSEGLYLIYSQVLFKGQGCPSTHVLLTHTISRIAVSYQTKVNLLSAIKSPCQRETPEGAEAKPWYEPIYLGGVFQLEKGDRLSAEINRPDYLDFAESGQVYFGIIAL
structure (smiles),measurement,setting,value
O=c1c([C@H]2NCCc3c2[nH]c2ccccc32)c(O)[nH]c(=S)n1-c1ccc2ccccc2c1,Kd,[1],Not Active
O=c1c([C@H]2NCCc3c2[nH]c2ccccc32)c(O)[nH]c(=S)n1Cc1ccc(F)cc1,Kd,[1],Not Active
C[C@]12C=CC(=O)C=C1CC[C@@H]1[C@@H]2C(=O)C[C@@]2(C)[C@H]1CC[C@]2(O)C(=O)CO,Activity,[2],Active
same,Activity,[3],Active
same,Activity,[4],Active
O=C(CCc1ccccc1)[C@H]1Cc2[nH]cnc2CN1C(=O)c1cccs1,Kd,[1],Not Active
Cn1c(SCC(=O)N2CC(=O)Nc3cc(C(F)(F)F)ccc32)nnc1-c1ccccc1Cl,Kd,[1],Not Active
Cc1cc(C)cc(-n2c(O)c([C@H]3NCCc4c3[nH]c3ccccc43)c(O)nc2=S)c1,Kd,[1],Not Active
CC1CCc2c([nH]c3ccccc23)[C@H]1c1c(O)nc2n(c1=O)CCS2 (some centres not stated),Kd,[1],Not Active
O=C1C[C@H](Nc2ncnc3[nH]cnc23)CN1Cc1ccccc1,Activity,[5],Active
same,inhibition,[6],Active
same,IC50,[7],> 100 µM
same,inhibition,[8],Active
same,Activity,[9],Active
same,Activity,[10],Dose-dependent effect
same,Activity,[11],Active
same,inhibition,[12],Dose-dependent effect
same,Activity,[13],Dose-dependent effect
same,Activity,[14],Dose-dependent effect
same,Activity,[15],Active
same,Kd,[1]; read-out: Kd,82.1 µM
same,inhibition,[16],Active
same,Activity,[17],Active
same,Activity,[18],Dose-dependent effect
same,T,[19],94 °C
same,inhibition,[20],Active
same,IC50,[21],0.109 µM
same,Activity,[22],Dose-dependent effect
same,Activity,[23],Active
same,Activity,[24],Active
same,Activity,[25],Active
same,Activity,[26],Dose-dependent effect
same,Activity,[27],Dose-dependent effect
same,Activity,[28],Active
same,fold change (FC),[29],18
same,Activity,[30],Active
same,Activity,[31],Active
